The values that follow come from PMC10841594 (Cell chemical biology, 2023).

Data set [1] can be described thus: Cell-free metal selectivity assay. Format: biochemical.
Data set [2] relates to luciferase-expressing PDA and colon cancer cell lines. The data set can be described thus: Cellular bioluminescence assays with FAC, BPY or hepcidin pre-treatment. Type of data set: cell-based. The method in brief: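 Cells stably expressing firefly/Renilla luciferase (lentiviral, puromycin-selected) in DMEM with 10% FBS, plated to reach 75% confluence and assayed two days after plating. Serum-free DMEM with FAC for 60 min at 37 °C, optionally BPY for 30 min. Hepcidin-25 (1, 2, 4 µg/mL) given 16 h beforehand. Probe at 75 µM in Ca/Mg-free HBSS for 25 min, IVIS imaging at 30 min. D-luciferin (25 µM, 5 min) control.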

Data set [3] has as its system MIA PaCa-2 tumors. The data set can be described thus: Dual-reporter orthotopic PDA xenograft imaging with FeAL-1. Type of data set: in vivo, mouse.
The subject of data set [4] is SW1990 tumors. The description is as above. Type of data set: in vivo, mouse.
The test system of data set [5] is FC1245 tumors. The data set is described as above. Type of data set: in vivo, mouse.
Data set [6] concerns ferroportin. The data set can be described thus: Immunohistochemical staining for ferroportin. Format: in vivo, mouse. The conditions noted are these: for ferroportin staining in liver vs untreated controls: livers of the mice imaged with FeAL-1. The method in brief: (§1)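 Tissues fixed in 4% paraformaldehyde, paraffin-embedded and cut into 4-µm sections. Liver, heart and tumor sections stained with anti-4-HNE (1:500) or anti-ferroportin (1:500). Liver and heart came from imaged mice: untreated, hepcidin 50 µg/mouse/day for 3 days, or doxorubicin 10 mg/kg IP once 5 days prior. Staining intensity quantified by IHC Profiler in ImageJ (liver/heart n=3 per condition).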

Data set [7] relates to 4-hydroxynonenal (4-HNE). The data set can be described thus: Immunohistochemical staining for 4-HNE. Type of data set: in vivo, mouse. The essentials:
as §1

Data set [8] in a line: Storage stability of FeAL-1 powder. Type of data set: physicochemical. The following applies: stored as a powder at −20 °C under argon.
The nature of data set [9]: UPLC-MS Fe2+-fragmentation assay. The method in brief: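 Test compound at 40 µM final in 50 mM Tris-HCl pH 7.4/DMSO (9:1) with sodium ascorbate and ascorbic acid, each 2 mM final. Held 1 min at 37 °C, then sampled as the hemin-free control. Hemin added to 400 µM final and the mixture stirred at 37 °C. Aliquots taken at set time points over 62 min and analysed by UPLC-MS with UV at 303 nm.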

Data set [10] deals with MiaPaca2-luc cells. Kind of data set: Cellular assay comparing FeAL-1 and ICL-1 response. Type of data set: cell-based, human. The following applies: 20 μM probe, FAC 2 hours, imaged after 15 min.
Data set [11] deals with SW-1990-luc cells. The data set can be described thus: Cellular assay comparing FeAL-1 and ICL-1 response. The conditions noted are these: 20 μM probe, FAC 2 hours, imaged after 15 min. Type of data set: cell-based, human.
Data set [12] is described as follows: Pharmacokinetic study, plasma LC-MS/MS. Type of data set: in vivo, C57BL6 mice. The conditions noted are these: C57BL/6, mouse, ip, 20 mg/kg. The essentials:
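Healthy C57BL/6 mice received a single IP dose at 20 mg/kg (2.5 mL/kg; 15 mice per group). Composite plasma sampling, n=3 per timepoint: orbital bleed under isoflurane at 5, 10, 15, 30 and 45 min, then terminal vena cava bleed under CO2 at 1, 2, 3, 4 and 7 h. Blood collected into EDTA and centrifuged to plasma.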

The test system of data set [13] is non-heme iron. The following applies: DOX-treated mice, ex vivo methodology ref 16; cited from earlier work.
[14] abbreviates: hepcidin 50 μg/mouse for three days.
Where [15] appears, read: untreated tumor-bearing mice, FeAL-1 36 mg/kg IP.

With `O=C(O)[C@H]1CSC(c2nc3ccc(O)cc3s2)=N1` [D-luciferin], in data set [1] (control experiment, D-luciferin instead of FeAL-1), the “luminescent response of D-luciferin with increasing Fe^2+” value is “not affected by increasing concentrations of Fe^2+”.
In the case of “hepcidin: hepatic peptide hormone, negative regulator of the iron export protein ferroportin”, in data set [2] (hepcidin 1, 2 and 4 μg/mL, 16 hours, FeAL-1 75 μM), the “effect of hepcidin pre-treatment on FeAL-1 signal” value is reported as “corresponding increase in FeAL-1 signal across all cell lines”. Further, in data set [3] (setting [14]), the “FeAL-1 Fluc/Rluc response after hepcidin pre-treatment” value is on record as ~ 5 and the “FeAL-1 Fluc/Rluc response, hepcidin-treated vs untreated controls” value is listed as 2–3 fold. Moreover, in [4] (setting [14]), the “FeAL-1 Fluc/Rluc response after hepcidin pre-treatment” value is listed as ~ 5 and the “FeAL-1 Fluc/Rluc response, hepcidin-treated vs untreated controls” value is 2–3 fold. Besides, the “effect of hepcidin treatment on tumor LIP” value in data set [5] (setting [14]) is “measurably increased LIP in FC1245 tumors”. For the same compound, in data set [6] (FC1245 tumors, single comparison), the “tumoral ferroportin expression vs untreated control animal” value is given as “decreased tumoral ferroportin expression”. Besides, in [6], the “ferroportin staining in liver vs untreated controls” value is “reduced ferroportin staining”. Besides, the “4-HNE staining of tumors, treated vs untreated controls” value in [7] (FC1245 tumors) was “not significantly different”. Further, in data set [7], the “4-HNE staining in heart tissue vs untreated controls” value is given as “but not hepcidin-treated mice, showed increased 4-HNE staining” and the “4-HNE staining in liver vs control group” value is on record as “increased staining for 4-HNE”.
One may read the Cmax as the peak of the concentration-time curve. One may read the Tmax as the time at which the peak concentration occurs. `CN(CCN(C)C(=O)O[C@@H]1CCC[C@]2(C1)OOC1(O2)C2CC3CC(C2)CC1C3)C(=O)Oc1ccc2nc(C3=N[C@@H](C(=O)O)CS3)sc2c1` (stereo partly drawn) [FeAL-1, (S)-2-(6-(((2-(((((R,R)-dispiro[adamantane-2,3’-[1,2,4]trioxolane-5’,1’’-cyclohexan]-3’’-yl)oxy)carbonyl)(methyl)amino)ethyl)(methyl)carbamoyl)oxy)benzo[d]thiazol-2-yl)-4,5-dihydrothiazole-4-carboxylic acid]: in data set [8], the stability on storage result was “stable over several months”. The “stability in assay media lacking hemin” value in data set [9] (control without hemin) is on record as “stable in assay media lacking hemin”. The “time point by which FeAL-1 is completely consumed” value in data set [9] (reaction media containing ferrous hemin, 37 °C) is not above 1 min. Further, the “time point at which released D-luciferin is detected” value in [9] (reaction media containing ferrous hemin, second time point) came to 12 min. Also, the “luminescence response with Fe^2+ as ferrous ammonium sulfate (FAS)” value in [1] (2.5 μM FeAL-1, 2 hours incubation, then 10 μg/mL luciferase) is reported as “robust luminescence response”. Besides, the “iron-dependent luminescent response compared with ICL-1” value in [10] and in [11] was “stronger iron-dependent luminescent response from FeAL-1 than from ICL-1” each time. Moreover, in data set [2] (larger panel of cell lines), the “bioluminescent signal in response to FAC supplementation” value is reported as “robust bioluminescent signal”. Further, the “bioluminescence response with BPY iron chelator treatment” value in data set [2] (with or without FAC) is given as “expected reduction in bioluminescence response”. In [12], this compound came in with a Cmax of 5.91 µM. The Tmax in data set [12] amounted to 1 h. Further, the entries for the “normalized FeAL-1 Fluc/Rluc response” value in [3] (setting [15]), in data set [4] (setting [15]) and in data set [5] (setting [15]) were ~ 2.1, ~ 1.7 and ~ 0.7, respectively. Besides, in [3] (vs livers of non-tumor bearing mice), the “normalized luminescence signal in tumor relative to healthy liver” value was ~ 10 fold.
`COc1cccc2c1C(=O)c1c(O)c3c(c(O)c1C2=O)C[C@@](O)(C(=O)CO)C[C@@H]3O[C@H]1C[C@H](N)[C@H](O)[C@H](C)O1` [DOX, doxorubicin]: in data set [6], the “ferroportin staining in liver vs untreated controls” value is listed as “reduced ferroportin staining”. For the same compound, in [7], the “4-HNE staining in heart tissue vs untreated controls” value is listed as “increased 4-HNE staining” and the “4-HNE staining in liver vs control group” value is “increased staining for 4-HNE”. The “elevation of non-heme iron in liver, spleen, kidneys and blood” value in data set [13] was not above 2 fold.
